Most compounds without a hit are left out; they make up all but 5.9% or so of the library.
HIV Rev-RRE inh – disrupts HIV-1 Rev binding to RRE RNA; P05866; Rev peptide-RRE RNA binding, FRET; inhibition, % at 8 µM; 97,000 compounds, 0.79% hits; AID 704;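 active = inhibition above the screen-wide mean plus 3 SD, cut at about 35% in these data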;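 note: 0% = median DMSO wells and 100% = median Neomycin B control wells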
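Material: labelled RRE RNA duplex and labelled Rev peptide / Buffer or medium: HEPES pH 7.5 salt buffer with EDTA / Compound dosing: single point, 8 µM final nominal compound concentration / Benchmarks: DMSO low control, neomycin B high control / Timing: 5 min preincubation and 15 min binding, 25 °C / Technique: FRET fluorescence readout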
Phagocyt inh – macrophage phagocytosis inhibition. J774A.1 macrophage IgG-bead phagocytosis, imaging. inhibition, % at 5 µM. 110,000 compounds, 0.07% hits;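 active = inhibition above the mean of the plate negative controls plus 5 SD, cut at about 13% in these data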;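 note: phagocytic index as fraction of beads internalized from green versus red external bead signal; plate controls were DMSO negative control for no effect and cytochalasin-D positive control for full effect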
Measles CPE – protection of cells from measles virus; Measles virus-infected cells, CPE protection, absorbance; protection (pct of control), % at 4 µM; 140,000 compounds, 1.5% hits; AID 841; in the data active = protection mostly above about 24%, no sharp cut-off; inactive = mostly below about 26%
PTK2B oligo ant – blocks oligomerization of human Pyk2 in cells; Q293 cells, Pyk2 FERM NanoBiT luminescence; stronger effect = lower value; Q14289; 99,000 compounds, 0.83% hits; z-score (the deposit names both 25 µM and 10 µM);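 active = Z-score of -3 or lower, scaled per plate to the spread of control and sample wells; inactive = z-score above -3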;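 note: negative z-score means lost luminescence so less FERM oligomerization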
Cav32 inh – blocks human Cav3.2 T-type calcium channel; O95180; Cav3.2-expressing cells, Fluo-4 calcium fluorescence FDSS; stronger effect = lower value; B-score at 10 µM; 100,000 compounds, 4% hits;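 active = single-dose well whose peak fluorescence ratio is a statistical outlier from its plate by either plate-standardised score or position-corrected B-score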
hDAT+cocaine – human DAT dopamine uptake with cocaine, either direction. Q01959. LLC-PK1 hDAT cells, [14C]-dopamine uptake with cocaine IC80; actives deviate in either direction. B-score at 10 µM. 110,000 compounds, 1.3% hits;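 active = Z score or B-score, a plate-position-corrected score, falls beyond the plate's 99.7% confidence bounds, in either direction; inactive = both scores lie inside the 99.7% bounds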;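 note: scored against the spread of the other compound wells on the same plate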
The depositor's hits bear a star; nt = no result given; [ ] = another dose, or the depositor's remark.

SMILES	HIV Rev-RRE inh	Phagocyt inh	Measles CPE	PTK2B oligo ant	Cav32 inh	hDAT+cocaine
NNc1nc2c(F)cc(F)cc2s1	nt	-5.5	3.7	nt	nt	nt
Cc1cccc(N(CC(=O)NCc2ccc3c(c2)OCO3)C(=O)CCC(=O)Nc2ccccn2)c1C	6.2	nt	13.6	-3.15*	nt	0.124
Cc1cccc(Cc2cnc(NC(=O)c3ccc(C)o3)s2)c1	6.3	1.5	3.7	-0.42	-6.03*	0.941
Cc1noc(C)c1S(=O)(=O)N(CC(=O)N1CCCCCC1)c1ccc(C(C)C)cc1	7.2	0.1	32.2	nt	-4.1*	0.0654
CCC(=O)Nc1ccc(C(=O)NNC(=O)Cc2ccccc2)cc1	nt	nt	5.5	nt	nt	nt
Cc1ccc(-c2nc3cc(NC(=O)C(C)C)ccc3o2)cc1	9.0	4.1	6.4	-0.71	0.00929	-0.143
CCNC(=S)Nc1ccc(OCC)cc1	nt	-2.5	2.7	nt	nt	nt
COc1ccc(-c2oc(NC(=O)c3ccc(C)cc3)c(C#N)c2-c2ccc(OC)cc2)cc1	11.0	-0.7	10.5	-1.97	-3.58*	-1.46
COc1ccc(OC)c(/C(O)=C/C(=O)C(=O)Nc2cc(C)cc(C)c2)c1	7.8	2.4	4.0	-0.43	-9.1*	1.77
CN1CCc2nc(SCCOc3ccccc3)c(C#N)cc2C1	24.0	nt	6.0	0.41	-2.26	1.18
CCCOc1ccc(C(=O)NNC(=S)NC(=O)c2cc(-c3ccccc3)nc3ccccc23)cc1	-0.3	nt	1.5	-0.67	-7.25*	-0.0554
O=C(CCCc1c[nH]c2ccccc12)N1CCN(c2ccc(N3CCOCC3)nn2)CC1	-39.6	0.8	5.5	nt	nt	2.51*
O=S(=O)(NCc1ccccn1)c1ccccc1	8.3	-1.4	26.2	1.68	0.953	-2.86*
Cc1cccc(S(=O)(=O)C(C#N)c2nc3ccccc3nc2N2CCCC2)c1 (configuration not stated)	82.3*[fluorescence artefact?]	-1.2	19.6	-0.2	-0.153	2.35
CCOC(=O)C1CCCN(S(=O)(=O)c2ccc(OC)c3ccccc23)C1 (configuration not stated)	11.3	6.6	23.0	-1.78	-4.04*	1.9
CCOc1cccc2c1OC(c1cc(OC)c(OC)c(OC)c1)N1N=C(c3ccc(C)o3)CC21 (configuration not stated)	nt	-10.5	5.4	nt	nt	nt
Cc1c(C(=O)N2CCCC2)oc2c1-c1[nH]ncc1CC2	nt	nt	30.6*	nt	0.369	0.971
CCOC(=O)Nc1cc(C)ccc1OC	1.4	0.4	9.4	-0.19	-1.14	-1.61
O=S(=O)(/C=C/c1ccccc1)Nc1ccc2c(c1)OCO2	1.0	-1.4	24.8	-0.48	-7.42*	0.93
C=CCc1cc(C)ccc1OCCOCCn1ccnc1	nt	nt	6.2	nt	nt	nt
Cc1ccc(OCCN2C(=O)S/C(=C\c3ccc(C)o3)C2=O)cc1	nt	-6.4	12.6	nt	nt	nt
CC1(C)CC(n2c(NCCO)nc3c(c2=O)C2(CCCC2)Cc2ccccc2-3)CCO1 (configuration not stated)	nt	-1.0	15.8	-0.39	-4.29*	1.88
Cc1cccc(C)c1N(CC(=O)Nc1cc(Cl)ccc1Oc1ccccc1)S(C)(=O)=O	10.6	-0.4	12.9	-1.41	-5.64*	-0.449
CCCCCCCCNC(C)C(O)c1ccc(SC(C)C)cc1 (configuration not stated)	nt	nt	1.3	nt	-4.45*	-0.0105
COc1cccc2[nH]c3c(Cl)ncnc3c12	nt	2.6	11.0	nt	nt	nt
SMILES	HIV Rev-RRE inh	Phagocyt inh	Measles CPE	PTK2B oligo ant	Cav32 inh	hDAT+cocaine
COc1ccc(S(=O)(=O)N2CCCCC2)cc1	-0.4	3.8	13.4	-0.18	-0.768	-0.83
CCN1/C(=C/c2ccc3ccccc3[n+]2CC)C=Cc2ccccc21	18.4	1.9	23.4	-1.77	-5.37*	0.82
Cc1ccccc1NS(=O)(=O)c1cc(C(=O)NCCC2=CCCCC2)ccc1C	8.0	nt	10.2	-1.69	-3.41*	-0.0353
C/C(=N/O)c1ccc2c(c1)OCCOCCOc1cc(/C(C)=N/O)ccc1OCCOCCO2	nt	-9.4	7.3	nt	nt	nt
COCC(=O)N(Cc1cc2cc(OC)ccc2[nH]c1=O)c1ccc(C)cc1	1.4	-1.4	7.7	0.08	0.507	0.772
C(/C=C/C=C/Nc1ccccc1)=Nc1ccccc1	9.2	nt	17.3	-0.38	-5.02*	0.55
COC(=O)C1=C(C(=O)OC)[N+]2=C3N(C(=O)NC2(C)C)[C@H](CO)C[C@@]32c3ccccc3N(Cc3ccccc3)[C@@H]12	nt	nt	nt	nt	-1.59	1.03
COC(=O)c1sccc1NC(=S)N1CCN(c2cccc(C)c2C)CC1	nt	-4.0	9.7	nt	nt	nt
Cc1ccc(-c2csc3nnc(SCC(=O)N4CCN(Cc5ccccc5)CC4)n23)cc1	-4.1	-1.8	1.7	1.38	0.0864	-0.0507
O=S(=O)(Nc1ccccc1)c1ccc(Oc2ncc(C(F)(F)F)cc2Cl)cc1	19.1	-0.6	41.2*	-0.61	0.297	0.0513
C=CCOc1nc2c(c(=O)n(C)c(=O)n2C)n1Cc1c(Cl)cccc1Cl	9.1	2.3	21.6	1.53	0.486	-0.397
CNC(=O)c1ccc(OCc2ccccc2)c(OC)c1	1.0	2.8	75.6*	3.85	0.61	1.54
Cc1ccc(C(=O)O)cc1S(=O)(=O)N1CCSCC1	8.9	-0.8	12.1	0.58	0.609	-9.12*
CCOc1cc(CNc2ccc(N(C)C)cc2)cc(Br)c1OCC(=O)NC(C)(C)C	-17.8	4.0	20.0	0.36	-0.766	0.236
Oc1ccc(C(c2nnnn2C2CCCC2)N2CCc3ccccc3C2)cc1 (configuration not stated)	10.3	0.7	7.7	-0.2	-6.89*	-0.00379
O=C(CSc1nc2ccccc2n1Cc1ccccc1)N/N=C/c1ccco1	8.2	-0.2	6.8	-0.76	-3.99*	-0.826
COc1cccc(-n2cnc(=O)c3cccnc32)c1	nt	-4.7	6.8	nt	nt	nt
CCC(C)N=C1CC(C)(C)CC(=O)/C1=C(/O)Cc1ccccc1 (configuration not stated)	nt	1.1	2.7	nt	nt	nt
COc1cccc(Nc2nnc(SCC(=O)N(CC(C)C)CC(C)C)s2)c1	7.7	3.6	9.0	-1.69	-7.2*	1.27
CC(C)N(C(=O)Cn1c(-c2ccccc2Cl)nc2ccccc21)c1ccccc1	nt	-7.4	34.0*	nt	nt	nt
COc1cccc(NC(=S)NC2CC(C)(C)NC(C)(C)C2)c1	nt	-8.7	35.5	nt	nt	nt
C=CCn1c(CSCc2ccc(C)cc2)nnc1SCC(=O)NCc1ccccc1	1.9	-0.2	-0.5	-0.05	-3.6*	2.11*
COc1ccc(N(C)C(=O)c2ccc3nc(-c4ccccc4)c(-c4ccccc4)nc3c2)cc1	-4.5	nt	3.6	-2.7	-8.8*	0.907
CN(C)CC1CCCCC1C1(O)c2ccccc2CSc2sccc21 (configuration not stated)	-3.0	nt	8.9	1.03	-0.94	-1.22
CC(C)N(Cc1nc(-c2ccccc2)no1)C(=O)COc1ccccc1	14.8	-1.0	17.2	nt	-1.94	0.0815
CCC(C)N1C(=O)/C(=C/c2c(NCCCOC(C)C)nc3c(C)cccn3c2=O)SC1=S (configuration not stated)	126.1*[fluorescence artefact?]	nt	8.6	-3.11*	-5.15*	-1.22
OCCNCc1cc(Br)ccc1OCc1ccccc1	nt	-2.7	31.9*	nt	nt	nt

Bioassay records as filed in PubChem BioAssay.
